Results as given in ChEMBL document CHEMBL1154089, “Novel N-(3-carboxyl-9-benzyl-beta-carboline-1-yl)ethylamino acids: synthesis, anti-tumor evaluation, intercalating determination, 3D QSAR analysis and docking investigation” (Eur J Med Chem, 2009).
Active and inactive are the calls of the source. The calls are words filed in the database; no cut-off is given here.

Key:
Mus musculus [1] = test: Toxicity in ICR mouse assessed as tetanus at > 500 mg/kg, ip after 7 days; type: organism-based; parameters: dose 500 mg/kg, route intraperitoneal; settings: in vivo, 168 h
In short: (§1)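 Mice fasted overnight with free access to water, then given a single i.p. injection of 150, 300 or 500 mg/kg in 0.2 ml of 0.9% saline. Groups of 12 (six male, six female). Animals were watched continuously for up to 7 days for abnormal behaviour (tremor, twitch, jumping, tetanus, supination) or death. They were sacrificed on day 7, and heart, liver and kidneys were checked macroscopically. LD50 was estimated graphically.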

Mus musculus [2] = test: Toxicity in ICR mouse assessed as death at > 500 mg/kg, ip after 7 days; type: organism-based; parameters: dose 500 mg/kg, route intraperitoneal; settings: in vivo, 168 h; in short: as §1
HepG2 = test: Cytotoxicity against human HepG2 cells after 48 hrs by MTT assay; type: functional, cell-based; settings: HepG2, 48 h
In short: (§2)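 Cells grown in DMEM or RPMI-1640 with 10% FBS plus penicillin/streptomycin. Seeded at 5 × 10^4 cells/ml and given 4 h at 37 °C in 5% CO2 before the medium was replaced with compound (0.1–400 µM, DMSO vehicle; vehicle control 1% DMSO). After 48 h, MTT added (final 0.5 mg/ml) for 4 h. Formazan dissolved in DMSO and read at 570 nm. IC50 is the concentration giving 50% growth inhibition.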

Mus musculus [3] = test: Toxicity in ICR mouse assessed as tremor at > 500 mg/kg, ip after 7 days; type: organism-based; parameters: dose 500 mg/kg, route intraperitoneal; settings: in vivo, 168 h; in short: as §1
CCRF S-180 [4] = test: Antitumor activity against mouse S180 cells xenografted in ICR mouse assessed as decrease in tumor weight at 0.0089 umol/kg, ip administered 24 hrs after tumor implantation once daily for 7 consecutive days measured after 24 hrs last post dose; type: functional
In short: (§3)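 Male ICR mice, 10–12 weeks old. Solid tumors from 1 × 10^7 viable S180 ascites cells in 0.2 ml 0.9% saline, injected s.c. at the right armpit. Random allocation at 24 h, 12 per group. Dosed i.p. daily in 0.2 ml 0.9% saline for 7 days. Saline-only negative control; cytarabine 89 µmol/kg positive control. Tumors excised and weighed 24 h after the last dose. ANOVA used for statistics.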

Mus musculus [5] = test: Toxicity in mouse S180 cells xenografted in ICR mouse assessed as increase in body weight at 89 umol/kg, ip administered 24 hrs after tumor implantation once daily for 7 consecutive days measured after 24 hrs last post dose; type: organism-based, CCRF S-180; settings: in vivo
In short: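 S180-bearing male ICR mice, n = 12 per group, given 89 µmol/kg i.p. daily in 0.2 ml 0.9% saline for 7 days, starting 24 h after s.c. implantation. Animals weighed daily. Result expressed as body-weight increase from the start of treatment, in g, mean ± SD.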

Mus musculus [6] = test: Toxicity in ICR mouse assessed as twitch at > 500 mg/kg, ip after 7 days; type: organism-based; parameters: dose 500 mg/kg, route intraperitoneal; settings: in vivo, 168 h; in short: as §1
CCRF S-180 [7] = test: Antitumor activity against mouse S180 cells xenografted in ICR mouse assessed as inhibition of tumor growth at > 89 umol/kg, ip administered 24 hrs after tumor implantation once daily for 7 consecutive days measured after 24 hrs last post dose; type: functional, organism-based
Mus musculus [8] = test: Toxicity in ICR mouse assessed as liver necropsy at > 500 mg/kg, ip after 7 days; type: organism-based; parameters: dose 500 mg/kg, route intraperitoneal; settings: in vivo, 168 h; in short: as §1
[9] = Cytotoxicity against human MES-SA cells after 48 hrs by MTT assay; type: functional, cell-based; in short: as §2
CCRF S-180 [10] = test: Antitumor activity against mouse S180 cells xenografted in ICR mouse assessed as inhibition of tumor growth at 0.0089 umol/kg, ip administered 24 hrs after tumor implantation once daily for 7 consecutive days measured after 24 hrs last post dose; type: functional; settings: CCRF S-180, ip
In short: (§4)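 S180 solid tumors in male ICR mice (10–12 weeks), 1 × 10^7 cells s.c. at the right armpit. Mice randomized at 24 h, n = 12 per group, and dosed i.p. daily in 0.2 ml 0.9% saline for 7 days. Tumors weighed 24 h after the final dose. Inhibition (%) = [(A − B)/A] × 100, where A is the mean tumor weight of saline controls and B is the mean of the treated group.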

[11] = Cytotoxicity against human H1299 cells after 48 hrs by MTT assay; type: functional, cell-based; settings: NCI-H1299, 48 h; in short: as §2
CCRF S-180 [12] = test: Antitumor activity against mouse S180 cells xenografted in ICR mouse assessed as decrease in tumor weight at 0.89 umol/kg, ip administered 24 hrs after tumor implantation once daily for 7 consecutive days measured after 24 hrs last post dose; type: functional; in short: as §3
Mus musculus [13] = test: Toxicity in ICR mouse assessed as supination at > 500 mg/kg, ip after 7 days; type: organism-based; parameters: dose 500 mg/kg, route intraperitoneal; settings: in vivo, 168 h; in short: as §1
HL-60 = test: Cytotoxicity against human HL60 cells after 48 hrs by MTT assay; type: functional, cell-based; settings: HL-60, 48 h; in short: as §2
CCRF S-180 [14] = test: Antitumor activity against mouse S180 cells xenografted in ICR mouse assessed as inhibition of tumor growth at 89 umol/kg, ip administered 24 hrs after tumor implantation once daily for 7 consecutive days measured after 24 hrs last post dose; type: functional; settings: CCRF S-180, ip; in short: as §4
Mus musculus [15] = test: Toxicity in ICR mouse assessed as heart necropsy at > 500 mg/kg, ip after 7 days; type: organism-based; parameters: dose 500 mg/kg, route intraperitoneal; settings: in vivo, 168 h; in short: as §1
CCRF S-180 [16] = test: Antitumor activity against mouse S180 cells xenografted in ICR mouse assessed as decrease in tumor weight at 89 umol/kg, ip administered 24 hrs after tumor implantation once daily for 7 consecutive days measured after 24 hrs last post dose; type: functional; in short: as §3
Mus musculus [17] = test: Toxicity in ICR mouse assessed as kidneys necropsy at > 500 mg/kg, ip after 7 days; type: organism-based, Kidney; parameters: dose 500 mg/kg, route intraperitoneal; settings: in vivo, 168 h; in short: as §1
CCRF S-180 [18] = test: Antitumor activity against mouse S180 cells xenografted in ICR mouse assessed as inhibition of tumor growth at 0.89 umol/kg, ip administered 24 hrs after tumor implantation once daily for 7 consecutive days measured after 24 hrs last post dose; type: functional; settings: CCRF S-180, ip; in short: as §4
HeLa = test: Cytotoxicity against human HeLa cells after 48 hrs by MTT assay; type: functional, cell-based; in short: as §2
Mus musculus [19] = test: Toxicity in ICR mouse assessed as jumping at > 500 mg/kg, ip after 7 days; type: organism-based; parameters: dose 500 mg/kg, route intraperitoneal; settings: in vivo, 168 h; in short: as §1
Mus musculus [20] = test: Toxicity in mouse S180 cells xenografted in ICR mouse assessed as spleen index at 89 umol/kg, ip administered 24 hrs after tumor implantation once daily for 7 consecutive days measured after 24 hrs last post dose; type: organism-based, CCRF S-180; settings: in vivo
In short: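 S180-bearing male ICR mice (n = 12) received 89 µmol/kg i.p. daily in 0.2 ml saline for 7 days. Killed under ether 24 h after the last dose; spleens excised and weighed. Spleen index given as mean ± SD, […] body weight.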

For `C[C@H](NCCc1nc(C(=O)O)cc2c3ccccc3n(Cc3ccccc3)c12)C(=O)O`, the Activity (Mus musculus [1]) was “Non-toxic”, the Activity (Mus musculus [2]) was “Non-toxic” and the IC50 (HepG2) was 242 µM. The Activity (Mus musculus [3]) was “Non-toxic”, the Activity (CCRF S-180 [4]) was 1.64 g and the Activity (Mus musculus [5]) was 12.92 g. For the same compound, the Activity (Mus musculus [6]) was “Non-toxic”, the Activity (CCRF S-180 [7]) was “Active” and the Activity (Mus musculus [8]) was “Non-toxic”. The IC50 [9] was 120 µM, the inhibition in vivo at 0.0089 µmol/kg (CCRF S-180 [10]) was 1.5% and the IC50 [11] was 81.8 µM. The Activity (CCRF S-180 [12]) was 1.22 g, the Activity (Mus musculus [13]) was “Non-toxic” and the IC50 (HL-60) was 28.1 µM. The inhibition in vivo at 89 µmol/kg (CCRF S-180 [14]) was 55.2%, the Activity (Mus musculus [15]) was “Non-toxic” and the Activity (CCRF S-180 [16]) was 0.74 g. For the same compound, the Activity (Mus musculus [17]) was “Non-toxic”, the inhibition in vivo at 0.89 µmol/kg (CCRF S-180 [18]) was 25.6% and the IC50 (HeLa) was 122 µM. For the same compound, the Activity (Mus musculus [19]) was “Non-toxic” and the Activity (Mus musculus [20]) was 13.3 mg/g.
